Laboratory results as given in ChEMBL document CHEMBL1159071, “Discovery of 4-(5-methyloxazolo[4,5-b]pyridin-2-yl)-1,4-diazabicyclo[3.2.2]nonane (CP-810,123), a novel alpha 7 nicotinic acetylcholine receptor agonist for the treatment of cognitive disorders in schizophrenia: synthesis, SAR development, and in vivo efficacy in cognition models” (J Med Chem, 2010).

Assays:
[1] = biological target: T1, 5-hydroxytryptamine receptor 3A (Homo sapiens, UniProt P46098); experiment: […] at human 5HT3 receptor expressed in human skin epithelial cells assessed as stimulation of calcium flux by FLIPR assay; assay type: functional, cell-based, Epithelial cell
T1 sequence (P46098 whole entry): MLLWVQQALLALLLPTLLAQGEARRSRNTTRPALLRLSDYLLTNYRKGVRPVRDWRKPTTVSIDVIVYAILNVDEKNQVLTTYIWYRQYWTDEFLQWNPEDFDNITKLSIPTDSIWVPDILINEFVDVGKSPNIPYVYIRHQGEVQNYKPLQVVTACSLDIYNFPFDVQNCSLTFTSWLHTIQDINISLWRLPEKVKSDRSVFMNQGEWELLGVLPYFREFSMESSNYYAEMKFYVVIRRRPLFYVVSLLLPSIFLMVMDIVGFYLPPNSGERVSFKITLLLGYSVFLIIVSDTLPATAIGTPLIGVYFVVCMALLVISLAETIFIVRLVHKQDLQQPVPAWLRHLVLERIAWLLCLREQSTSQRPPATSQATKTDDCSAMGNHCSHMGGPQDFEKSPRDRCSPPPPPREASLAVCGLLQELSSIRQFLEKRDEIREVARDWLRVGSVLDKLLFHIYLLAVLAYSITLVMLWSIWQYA
In short: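 Human 5-HT3A stably in human skin epithelial cells, plated 15 000 cells/well 2 days ahead; loaded 1 h at 37 °C with Fluo-4 (8 μM final), washed into HBSS with 20 mM Tris-HEPES, 1 μM atropine, 4 mM Ca2+, pH 7.4. Compound added 2 min, then 5-HT challenge (250 nM final) 2 min; FLIPR calcium read.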

[2] = Agonist activity at human alpha7 nAChR/mouse 5HT3 chimeric receptor expressed in SH-EP1 cells assessed as increase in intracellular calcium level relative to 100 uM nicotine; assay type: functional
In short: (§1)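 α7-5HT3 chimera stably in SH-EP1 cells grown to confluence; loaded with Calcium Green 1 AM (2 μM final) 60 min at 37 °C. Compound added directly; calcium rise read by FLIPR (excitation 488 nm, emission >525 nm).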

[3] = biological target: T2, 5-hydroxytryptamine receptor 3A (Mus musculus, UniProt P23979); experiment: Displacement of [3H]LY278584 from mouse 5HT3 receptor expressed in HEK293 cells; assay type: cell-based
T2 sequence (P23979 whole entry): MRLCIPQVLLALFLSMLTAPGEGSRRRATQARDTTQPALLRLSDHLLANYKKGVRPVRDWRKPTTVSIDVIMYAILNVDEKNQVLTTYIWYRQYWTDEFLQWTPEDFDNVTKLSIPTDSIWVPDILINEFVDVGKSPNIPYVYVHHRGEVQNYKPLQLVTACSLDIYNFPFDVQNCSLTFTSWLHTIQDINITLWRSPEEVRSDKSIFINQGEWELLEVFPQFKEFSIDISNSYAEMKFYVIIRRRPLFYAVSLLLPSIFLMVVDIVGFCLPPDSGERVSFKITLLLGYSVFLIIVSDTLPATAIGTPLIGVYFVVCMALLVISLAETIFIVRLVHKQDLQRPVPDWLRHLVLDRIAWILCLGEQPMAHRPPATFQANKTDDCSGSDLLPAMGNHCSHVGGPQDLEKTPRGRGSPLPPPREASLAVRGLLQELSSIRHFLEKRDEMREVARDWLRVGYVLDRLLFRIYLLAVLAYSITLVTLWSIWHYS
In short: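 Mouse 5-HT3A in HEK293 cell homogenate, 20 mM Tris-HCl pH 7.4 with 154 mM NaCl. [3H]LY278584 1 nM final; nonspecific binding with 10 μM ICS205-930; 60 min at 37 °C, then filtration onto PEI-soaked GF/B. Ki by Cheng-Prusoff; mean of three six-point curves in triplicate in one assay; tropisetron standard.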

[4] = Agonist activity at human alpha7 nAChR/mouse 5HT3 chimeric receptor expressed in SH-EP1 cells assessed as increase in intracellular calcium level; assay type: functional, cell-based; in short: as §1
[5] = biological target: Neuronal acetylcholine receptor subunit alpha-7 (Rattus norvegicus, UniProt Q05941); experiment: Displacement of [125I]BTX from rat alpha7 nicotinic acetylcholine receptor expressed in GH4C1 cells; assay type: cell-based, GH4-C1
In short: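 GH4C1 membranes (20 mM HEPES, 118 mM NaCl, 4.5 mM KCl, 2.5 mM CaCl2, 1.2 mM MgSO4, pH 7.5) incubated 2 h at 37 °C with [125I]α-bungarotoxin 0.4 nM final. Nonspecific binding with 1 μM methyllycaconitine; filtration onto PEI-treated GF/B filters. Ki = IC50/(1+[L]/KD); six-point curves in triplicate; geometric mean with 95% CI.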

[6] = biological target: Neuronal acetylcholine receptor subunit alpha-7 (Rattus norvegicus) (UniProt Q05941); experiment: Agonist activity at rat alpha7 nicotinic acetylcholine receptor expressed in Xenopus oocytes assessed as stimulation of channel currents at 32 uM at holding potential of -60/-90 mV by electrophysiology method relative to 50 uM nicotine; assay type: functional, cell-based; details: Oocyte
In short: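 Xenopus oocytes defolliculated with collagenase (1.3 mg/mL, 3 h), injected with 10-50 ng rat α7 cRNA, kept in Barth's saline up to 2 weeks. Voltage clamp at -60 or -90 mV; current evoked by compound at 32 μM given as % of the 50 μM nicotine response (set to 100%).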

CHO = experiment: Toxicity in CHO cells assessed as induction of DNA fragments by in vitro micronucleus assay; assay type: cell-based, Cricetulus griseus; details: chinese hamster
[7] = biological target: Voltage-gated inwardly rectifying potassium channel KCNH2 (Homo sapiens, UniProt Q12809)
[8] = biological target: Neuronal acetylcholine receptor; alpha3/beta4 (Homo sapiens, UniProt P30926+P32297); experiment: Displacement of [3H]epibatidine from alpha3beta4 nAChR expressed in IMR32 cells; assay type: cell-based, IMR-32
In short: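 Alpha3β4 binding in IMR32 cells with [3H]epibatidine radioligand. Six-point concentration-response curve run in triplicate and averaged.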

[9] = Selectivity for rat alpha7 nicotinic acetylcholine receptor over mouse 5HT3 receptor

Neuronal acetylcholine receptor subunit alpha-7 (Rattus norvegicus), sequence (Q05941 whole entry): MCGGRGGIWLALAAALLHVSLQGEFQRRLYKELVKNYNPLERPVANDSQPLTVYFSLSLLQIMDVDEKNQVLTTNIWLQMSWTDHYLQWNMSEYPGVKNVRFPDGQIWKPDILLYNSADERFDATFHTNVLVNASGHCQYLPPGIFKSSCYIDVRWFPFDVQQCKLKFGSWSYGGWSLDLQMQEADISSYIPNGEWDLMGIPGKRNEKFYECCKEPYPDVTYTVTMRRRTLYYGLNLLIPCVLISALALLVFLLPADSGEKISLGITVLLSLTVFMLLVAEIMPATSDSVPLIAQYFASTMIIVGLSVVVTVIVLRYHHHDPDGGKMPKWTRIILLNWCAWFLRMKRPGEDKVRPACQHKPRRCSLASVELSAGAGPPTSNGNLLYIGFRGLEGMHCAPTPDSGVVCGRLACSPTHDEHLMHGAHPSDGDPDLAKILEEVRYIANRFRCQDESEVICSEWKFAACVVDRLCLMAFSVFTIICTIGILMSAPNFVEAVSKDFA
Neuronal acetylcholine receptor subunit alpha-7, sequence (Q05941 whole entry): as above
Voltage-gated inwardly rectifying potassium channel KCNH2, sequence (Q12809 whole entry): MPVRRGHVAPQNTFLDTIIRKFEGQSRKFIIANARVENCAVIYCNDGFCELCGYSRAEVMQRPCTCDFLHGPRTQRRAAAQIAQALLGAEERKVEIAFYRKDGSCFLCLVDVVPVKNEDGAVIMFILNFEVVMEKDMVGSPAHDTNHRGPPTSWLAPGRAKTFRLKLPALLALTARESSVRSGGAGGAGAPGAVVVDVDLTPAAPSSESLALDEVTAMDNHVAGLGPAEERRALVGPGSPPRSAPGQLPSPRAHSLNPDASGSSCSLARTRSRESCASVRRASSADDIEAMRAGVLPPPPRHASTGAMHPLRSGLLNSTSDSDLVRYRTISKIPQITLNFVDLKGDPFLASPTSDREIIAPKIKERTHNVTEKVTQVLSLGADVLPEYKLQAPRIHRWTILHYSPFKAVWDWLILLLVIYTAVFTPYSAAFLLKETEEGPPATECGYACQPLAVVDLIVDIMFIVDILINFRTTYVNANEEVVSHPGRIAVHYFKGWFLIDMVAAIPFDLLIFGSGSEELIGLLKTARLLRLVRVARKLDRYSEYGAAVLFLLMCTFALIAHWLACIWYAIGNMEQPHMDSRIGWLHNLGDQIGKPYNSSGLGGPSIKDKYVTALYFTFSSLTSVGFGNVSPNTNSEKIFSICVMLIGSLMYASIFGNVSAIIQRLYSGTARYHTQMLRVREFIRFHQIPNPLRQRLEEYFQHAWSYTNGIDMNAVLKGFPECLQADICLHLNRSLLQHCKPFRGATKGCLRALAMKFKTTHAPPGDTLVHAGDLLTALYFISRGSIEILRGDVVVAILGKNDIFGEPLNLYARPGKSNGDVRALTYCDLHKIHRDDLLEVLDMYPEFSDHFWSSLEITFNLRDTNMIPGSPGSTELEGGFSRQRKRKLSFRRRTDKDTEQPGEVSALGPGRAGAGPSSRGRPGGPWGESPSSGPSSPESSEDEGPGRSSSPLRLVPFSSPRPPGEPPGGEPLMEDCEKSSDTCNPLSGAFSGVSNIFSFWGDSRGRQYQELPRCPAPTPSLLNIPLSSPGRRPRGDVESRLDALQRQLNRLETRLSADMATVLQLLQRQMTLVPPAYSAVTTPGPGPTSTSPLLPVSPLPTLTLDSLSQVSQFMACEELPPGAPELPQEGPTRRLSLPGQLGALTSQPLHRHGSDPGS
Neuronal acetylcholine receptor; alpha3/beta4, sequence (P30926 whole entry): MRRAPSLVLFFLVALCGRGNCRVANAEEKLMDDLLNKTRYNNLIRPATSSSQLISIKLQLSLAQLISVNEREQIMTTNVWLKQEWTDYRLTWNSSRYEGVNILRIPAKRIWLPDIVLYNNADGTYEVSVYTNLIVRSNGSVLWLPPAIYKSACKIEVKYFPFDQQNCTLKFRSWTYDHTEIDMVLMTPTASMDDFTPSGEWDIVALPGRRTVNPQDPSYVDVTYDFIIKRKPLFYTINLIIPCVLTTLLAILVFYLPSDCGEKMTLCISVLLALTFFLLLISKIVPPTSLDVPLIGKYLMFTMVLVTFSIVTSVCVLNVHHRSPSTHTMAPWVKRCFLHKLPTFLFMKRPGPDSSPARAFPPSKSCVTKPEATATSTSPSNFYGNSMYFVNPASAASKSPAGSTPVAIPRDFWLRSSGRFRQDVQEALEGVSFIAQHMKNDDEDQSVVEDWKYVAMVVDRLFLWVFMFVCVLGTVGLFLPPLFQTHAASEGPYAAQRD
Neuronal acetylcholine receptor; alpha3/beta4, sequence (P32297 whole entry): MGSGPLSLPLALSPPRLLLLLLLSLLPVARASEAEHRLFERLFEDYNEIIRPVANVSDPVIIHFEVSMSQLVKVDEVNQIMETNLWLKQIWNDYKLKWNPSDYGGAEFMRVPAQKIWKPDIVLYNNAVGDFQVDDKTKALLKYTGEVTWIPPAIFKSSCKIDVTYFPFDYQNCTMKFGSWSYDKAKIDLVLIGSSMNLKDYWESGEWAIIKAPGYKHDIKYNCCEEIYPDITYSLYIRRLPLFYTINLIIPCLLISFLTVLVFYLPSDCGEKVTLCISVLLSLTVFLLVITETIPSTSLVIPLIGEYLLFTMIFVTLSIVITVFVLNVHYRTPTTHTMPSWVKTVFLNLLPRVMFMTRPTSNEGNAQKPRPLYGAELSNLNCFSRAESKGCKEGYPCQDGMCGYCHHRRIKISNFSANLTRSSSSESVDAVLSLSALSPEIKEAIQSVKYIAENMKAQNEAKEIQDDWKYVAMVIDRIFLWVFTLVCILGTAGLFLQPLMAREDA

Row | Structure (SMILES) | IC50 [1] [nM] | Efficacy [2] [%] | Ki [3] [nM] | EC50 [4] [nM] | Ki [5] [nM] | Activity [6] [%] | Activity (CHO) | IC50 [7] [nM] | IC50 [8] [nM] | Ratio Ki [9]
1 | Clc1cnc2nc(N3CCN4CCC3CC4)oc2c1 | 484 | 83 | 1370 | 160 | 1 |  |  |  |  | 
2 | c1ccc(-c2cnc3nc(N4CCN5CCC4CC5)oc3c2)cc1 |  | 71 | 2120 | 320 | 7.04 |  |  |  |  | 
3 | Cc1ccc2nc(N3CCN4CCC3CC4)oc2c1 |  |  | < 17 |  | 17.9 | 197 |  |  |  | 
4 | c1cc2oc(N3CCN4CCC3CC4)nc2nc1C1CCCC1 |  | 54 | > 5290 | 525 | 5.3 |  |  |  |  | 
5 | c1cc2oc(N3CCN4CCC3CC4)nc2cn1 |  |  | 2120 |  | 312 | 156 |  |  |  | 
6 | N#Cc1cnc2nc(N3CCN4CCC3CC4)oc2c1 |  | 58 | > 5290 | 510 | 6.2 |  |  |  |  | 
7 | c1ccc2oc(N3CCN4CCC3CC4)nc2c1 |  |  | 13 |  | 22.5 | 183 |  |  |  | 
8 | Fc1cnc2nc(N3CCN4CCC3CC4)oc2c1 | 2480 | 64 | 6200 | 213 | 17.2 |  | Toxic | 8700 |  | 
9 | c1ncc(-c2cnc3nc(N4CCN5CCC4CC5)oc3c2)cn1 |  |  | > 7140 |  | 60 |  |  |  |  | 
10 | CCC(C)c1cnc2nc(N3CCN4CCC3CC4)oc2c1 (stereo unspecified) |  |  |  |  | > 1000 |  |  |  |  | 
11 | Cc1cnc2nc(N3CCN4CCC3CC4)oc2c1 |  | 55 | 3390 | 1020 | 6.66 |  |  |  |  | 
12 | Fc1ccccc1-c1ccc2oc(N3CCN4CCC3CC4)nc2n1 | > 7310 | 73 | > 3770 | 160 | 3.45 |  | Non-toxic | 2800 |  | 
13 | c1ccc(-c2cnc3oc(N4CCN5CCC4CC5)nc3c2)cc1 |  | 69 | 3670 | 264 | 2.31 |  |  |  |  | 
14 | CCc1cnc2nc(N3CCN4CCC3CC4)oc2c1 |  | 53 | > 5260 | 300 | 22.5 |  |  |  |  | 
15 | Clc1cnc2oc(N3CCN4CCC3CC4)nc2c1 |  | 62 |  | 227 | 2.59 |  |  |  |  | 
16 | c1cc(-c2cnc3nc(N4CCN5CCC4CC5)oc3c2)n[nH]1 |  | 68 | > 5260 | 390 | 23 |  |  |  |  | 
17 | c1ccc(Oc2ccc3oc(N4CCN5CCC4CC5)nc3n2)cc1 |  | 63 | 6830 | 380 | 17.3 |  |  |  |  | 
18 | O=C(Oc1ccccc1)N1CCN2CCC1CC2 |  |  | 3990 |  |  |  |  |  |  | 
19 | c1cncc(-c2cnc3nc(N4CCN5CCC4CC5)oc3c2)c1 |  | 70 | > 5350 | 430 | 119 |  |  |  |  | 

Row | Structure (SMILES) | IC50 [1] [nM] | Efficacy [2] [%] | Ki [3] [nM] | EC50 [4] [nM] | Ki [5] [nM] | Activity [6] [%] | Activity (CHO) | IC50 [7] [nM] | IC50 [8] [nM] | Ratio Ki [9]
20 | COc1ccc2oc(N3CCN4CCC3CC4)nc2n1 |  | 56 | 141 | 1000 | 24.9 |  |  |  |  | 
21 | O=c1c(Br)ccc2n1C[C@@H]1CNC[C@H]2C1 |  |  |  |  |  |  |  |  | 15.6 | 
22 | c1cc2nc(N3CCN4CCC3CC4)oc2cn1 |  |  | 162 |  | 309 | 186 |  |  |  | 
23 | Cc1nc2nc(N3CCN4CCC3CC4)oc2cc1Cl | 70 | 58 | 244 | 160 | 3.19 |  | Non-toxic | 16200 |  | 
24 | Cc1nc2nc(N3CCN4CCC3CC4)oc2cc1F |  | 36 | 547 | 2100 | 15.3 |  |  |  |  | 
25 | Cc1ccc2nc(N3CCN4CCC3CC4)oc2n1 |  | 59 | 126 | 1200 | 88.6 |  |  |  |  | 
26 | c1ccc(Oc2cnc3nc(N4CCN5CCC4CC5)oc3c2)cc1 |  | 75 | 1960 | 620 | 4.16 |  |  |  |  | 
27 | c1cc2oc(N3CCN4CCC3CC4)nc2nc1N1CCCC1 |  | 67 | 6340 | 470 | 1.91 |  |  |  |  | 
28 | c1cnc2oc(N3CCN4CCC3CC4)nc2c1 |  |  | 92 |  | 40.6 | 182 |  |  |  | 
29 | Cc1ccc2oc(N3CCN4CCC3CC4)nc2c1 |  |  | 3.4 |  | 33.6 | 287 |  |  |  | 
30 | CC(C)c1ccc2oc(N3CCN4CCC3CC4)nc2n1 |  | 68 | > 5290 | 580 | 9.05 |  |  |  |  | 
31 | Fc1ccc2oc(N3CCN4CCC3CC4)nc2c1 |  |  | 3.9 |  | 20.7 | 315 |  |  |  | 
32 | c1cnc2nc(N3CCN4CCC3CC4)oc2c1 |  |  | 579 |  | 30.3 | 220 |  |  |  | 
33 | CCc1ccc2oc(N3CCN4CCC3CC4)nc2n1 | 3310 | 34 | > 5260 | 100 | 18.7 |  | Non-toxic |  |  | 
34 | Clc1ccc2oc(N3CCN4CCC3CC4)nc2c1 |  |  | 1.2 |  | 1.92 | 122 |  |  |  | 
35 | c1ccc(-c2ccc3oc(N4CCN5CCC4CC5)nc3n2)cc1 |  | 71 | > 3580 | 320 | 3.22 |  |  |  |  | 3
36 | c1cc2oc(N3CCN4CCC3CC4)nc2nc1N1CCCCC1 |  | 30 | 1140 | 1900 | 67.1 |  |  |  |  | 
37 | Brc1ccc2oc(N3CCN4CCC3CC4)nc2c1 |  |  | < 17 |  | 2.15 | 78 |  |  |  | 
38 | Brc1cnc2nc(N3CCN4CCC3CC4)oc2c1 | 779 | 64 | 926 | 240 | 2.08 |  | Toxic | 2300 |  | 
